In publication PMC6400523 (The Journal of General Physiology, 2019):

What was measured:
rat ASCT2 = target: T1, rat ASCT2 (Rattus norvegicus, UniProt D3ZJ25); assay type: cell-based; conditions: for Behaviour in anion current assay (inhibitor / substrate): rASCT2, direction of induced current
T1 sequence (D3ZJ25 1-555): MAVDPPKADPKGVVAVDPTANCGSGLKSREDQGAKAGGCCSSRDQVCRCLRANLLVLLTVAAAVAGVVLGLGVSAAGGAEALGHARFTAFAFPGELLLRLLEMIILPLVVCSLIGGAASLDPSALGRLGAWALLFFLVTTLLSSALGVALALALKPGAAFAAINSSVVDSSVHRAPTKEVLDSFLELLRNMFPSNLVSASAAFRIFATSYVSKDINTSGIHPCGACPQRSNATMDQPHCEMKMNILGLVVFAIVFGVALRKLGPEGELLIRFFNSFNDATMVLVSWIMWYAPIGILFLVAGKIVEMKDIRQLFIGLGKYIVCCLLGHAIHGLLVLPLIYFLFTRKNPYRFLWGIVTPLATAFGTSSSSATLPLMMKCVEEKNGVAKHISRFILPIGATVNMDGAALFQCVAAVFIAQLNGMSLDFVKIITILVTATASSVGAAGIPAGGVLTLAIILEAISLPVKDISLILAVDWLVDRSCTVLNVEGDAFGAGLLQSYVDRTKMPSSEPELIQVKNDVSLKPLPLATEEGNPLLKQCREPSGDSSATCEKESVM
In short: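 HEK293 cells cotransfected with rASCT2 and YFP cDNA; whole-cell recording 24–30 h later at 0 mV. External 140 mM NaCl, 2 mM MgCl2, 2 mM CaCl2, 10 mM HEPES pH 7.40; NaSCN pipette solution with 10 mM alanine. 1 mM L-alanine control; outward current = leak inhibition. Ki from Michaelis–Menten-like fit, including varied alanine; Imax from 1 mM response and Km. ≥4 repeats.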

hASCT2 = target: T2, hASCT2 (Homo sapiens, UniProt Q15758); experiment: Current recording in HEK293 cells expressing human ASCT2; assay type: cell-based
T2 sequence (Q15758 1-541): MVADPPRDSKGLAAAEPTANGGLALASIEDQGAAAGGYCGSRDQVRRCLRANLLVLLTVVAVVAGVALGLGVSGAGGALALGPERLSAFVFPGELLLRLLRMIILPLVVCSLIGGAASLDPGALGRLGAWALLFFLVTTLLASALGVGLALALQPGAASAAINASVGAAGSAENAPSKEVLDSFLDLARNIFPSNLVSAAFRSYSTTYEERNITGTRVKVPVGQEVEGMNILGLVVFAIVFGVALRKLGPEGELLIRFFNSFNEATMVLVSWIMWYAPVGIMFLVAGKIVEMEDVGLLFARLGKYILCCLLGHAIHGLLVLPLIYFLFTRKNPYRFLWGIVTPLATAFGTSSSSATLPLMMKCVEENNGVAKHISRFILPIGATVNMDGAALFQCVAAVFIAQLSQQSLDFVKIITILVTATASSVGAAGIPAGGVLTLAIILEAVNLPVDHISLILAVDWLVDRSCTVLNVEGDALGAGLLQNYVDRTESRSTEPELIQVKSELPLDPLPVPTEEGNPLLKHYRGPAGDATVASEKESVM

| Behaviour in anion current assay (inhibitor / substrate) (rat ASCT2) | Compound | other results |
| --- | --- | --- |
| – | 4-fluorobenzene sulfonamide [Compound 9b] | Imax, maximum current at saturating concentration (rat ASCT2; rASCT2, compared with current induced by 1 mM alanine): highest outward current |
| borderline substrate-like properties | CS(N)(=O)=O [Compound 2b, methanesulfonamide] | – |
| – | C[C@H](N)C(=O)O [alanine, L-alanine] | Current for saturating alanine in hASCT2 (hASCT2): < 20 pA |
| properties of a transported substrate | NC[C@H](N)C(=O)O [Compound 1, L-2,3-diaminopropionic acid] | – |
